Measurements published in PubChem BioAssay AID588833 (Broad Institute, 2011).

These molecules were tested against Scavenger receptor class B member 1 (Mus musculus) (UniProt Q61009) (assay: mSR-BI lipid transfer blockers in CHO cells – ldlA[mSR-BI] CHO cells, fluorescence, dry powder, set 7, dose response (AID 588833)). Conditions: DiI-HDL uptake fluorescence, 3 h;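 active = compounds reducing HDL dye uptake whose fitted half-maximal concentration is at most twice the top tested dose; inconclusive = flat partial reduction or an unreliable curve fit; inactive = the rest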.
Outline: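 system = ldlA[mSR-BI] CHO cells | schedule = 3 h uptake with compounds, 37 °C | technique = bottom-read fluorescence after PBS washes, excitation 550 nm, emission 595 nm | probe or stimulus = DiI-labeled HDL at 10 µg/mL | doses = test compounds delivered by pin transfer | buffer or medium = F12, fatty acid-free BSA, HEPES buffer | benchmarks = positive control of BLT-1 at 1 µM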

Sequence of Scavenger receptor class B member 1 (Mus musculus) (Q61009 whole entry, looked up): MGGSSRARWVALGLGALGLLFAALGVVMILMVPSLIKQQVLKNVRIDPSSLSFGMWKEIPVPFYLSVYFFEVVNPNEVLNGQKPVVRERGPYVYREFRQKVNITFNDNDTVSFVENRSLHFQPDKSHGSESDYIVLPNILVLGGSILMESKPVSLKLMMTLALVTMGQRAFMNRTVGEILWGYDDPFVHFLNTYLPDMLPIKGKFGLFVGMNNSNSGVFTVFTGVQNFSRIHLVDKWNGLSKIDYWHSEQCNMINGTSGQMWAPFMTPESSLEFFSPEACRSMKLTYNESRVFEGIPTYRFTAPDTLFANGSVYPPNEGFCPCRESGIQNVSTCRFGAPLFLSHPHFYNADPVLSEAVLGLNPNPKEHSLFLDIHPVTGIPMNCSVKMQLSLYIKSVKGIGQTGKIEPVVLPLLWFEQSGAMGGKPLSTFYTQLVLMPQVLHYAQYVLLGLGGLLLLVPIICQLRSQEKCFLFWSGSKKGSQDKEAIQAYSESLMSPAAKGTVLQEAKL

AC50, active:
CCCCCCC1CCC/C1=N\NC(N)=S (stereo not drawn) 0.536 nM, COCC(=O)N1CCc2cc(-c3csc(NC(=O)c4cc(OC)cc(OC)c4)n3)ccc21 6.18 nM, C[C@H](C(=O)NC1CCCC1)N(C(=O)Cn1nnc(-c2ccc3c(c2)OCO3)n1)C1CCCCC1 15.4 nM
